# Bioassay records deposited in PubChem by Broad Institute.
# PglD DTNB: blocks C. jejuni PglD acetyltransferase activity; purified PglD enzyme, DTNB colorimetric CoA detection; inhibition, % at 12.5 µM; hit rate 0.098% among 360,000; AID 602405; in the data active = inhibition above about 16%, passing the limit was not always enough; inconclusive = no clear call, values can overlap the other calls
# SR-BI DiI inh: mouse SR-BI HDL lipid transfer inhibition; inhibition, % at 12.5 µM; ldlA[mSR-BI] CHO cells, DiI-HDL uptake fluorescence, 3 h; Q61009; hit rate 0.96% among 320,000; AID 488896;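 active = mean replicate inhibition of at least 70% and a set share of replicates each scoring 70 or more; inconclusive = meets just one of the two criteria; inactive = fails both criteria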
# Target sequence (Q61009 whole entry, looked up): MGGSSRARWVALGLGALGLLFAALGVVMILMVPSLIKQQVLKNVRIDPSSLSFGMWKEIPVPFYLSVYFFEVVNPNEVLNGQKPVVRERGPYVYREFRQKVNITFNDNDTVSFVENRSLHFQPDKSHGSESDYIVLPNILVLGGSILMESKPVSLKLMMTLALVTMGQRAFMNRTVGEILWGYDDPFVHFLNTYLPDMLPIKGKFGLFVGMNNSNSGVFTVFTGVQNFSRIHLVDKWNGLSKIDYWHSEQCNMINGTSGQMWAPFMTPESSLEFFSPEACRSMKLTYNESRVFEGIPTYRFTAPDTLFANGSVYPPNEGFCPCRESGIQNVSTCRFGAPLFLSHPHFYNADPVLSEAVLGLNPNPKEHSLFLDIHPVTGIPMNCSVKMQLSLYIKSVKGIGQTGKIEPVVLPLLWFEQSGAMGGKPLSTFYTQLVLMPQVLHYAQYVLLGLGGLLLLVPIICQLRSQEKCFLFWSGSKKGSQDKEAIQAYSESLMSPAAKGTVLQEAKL
# HIV Env fusion: inhibitors of HIV Env-mediated cell fusion. HeLa-JRFL Env/CEM21 cell fusion, luciferase. inhibition, % at 12.3 µM. hit rate 1.1% among 360,000;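 active = mean replicate inhibition score of at least 50 and every replicate individually at or above 50; inconclusive = only one of the two criteria met; inactive = mean below 50 and not all replicates reaching 50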
# N-glyco inh: N-linked glycosylation inhibition. D54 ERlucT glycosylation luciferase reporter, 24 h; percent of 100 nM tunicamycin response. reporter increase, % at 12.5 µM. hit rate 0.23% among 360,000;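 active = mean luciferase reporter signal, scaled so untreated is 0 and the glycosylation-blocking control 100, at or above a set limit in every replicate; inconclusive = mean reaches the limit but not every replicate does; inactive = mean below the limit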;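 note: luciferase carries N-glycosylation sites so blocking glycosylation raises the light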
# Rtt109 Vps75: C. albicans Rtt109 histone acetyltransferase inhibition | Q5AAJ8 | purified Rtt109/Vps75, ThioGlo CoA-SH fluorescence, 4 h | inhibition, % at 34.9 µM | hit rate 0.16% among 330,000 | AID 540336;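 active = inhibition of at least 50% in every replicate; inconclusive = best replicate reaches 50% inhibition but some replicates fall short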
# SR-BI DiI-HDL act: activators of SR-BI mediated HDL lipid uptake; activation, % at 12.5 µM; AID 504775; CHO ldlA[mSR-BI] cells, DiI-HDL uptake fluorescence, 3 h; 100 = double the neutral-control signal; hit rate 0.096% among 320,000;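 active = mean replicate activation of at least 60% and every replicate at or above 60%; inconclusive = mean or all-replicate condition met, but not both; inactive = mean below 60% and not all replicates reaching 60%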
#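 Test system: SR-BI-overexpressing, LDLR-lacking CHO cells; Medium: Ham's F12 with 0.5% BSA, HEPES 25 mM, pH 7.4; Schedule: 3 h, 37 °C; Technique: bottom-read fluorescence, 550/595 nm.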
# A number is an active result; n = inactive; u = inconclusive; x = no result shown; ! = not confirmed by another sample; [ ] = another dose, or the depositor's remark. In the library only some 1.9% were active in any assay of this set; here they are far more common.
SMILES,PglD DTNB,SR-BI DiI inh,HIV Env fusion,N-glyco inh,Rtt109 Vps75,SR-BI DiI-HDL act
C[C@@H]1CN([C@@H](C)CO)C(=O)c2cc(NC(=O)Nc3ccc(F)cc3)ccc2O[C@@H]1CN(C)CC1CCCCC1,17.1,x,n,x,x,x
Cc1ccc(S(=O)(=O)N2CC3(O)CN(C(=O)OC(C)C)N(C(=O)OC(C)C)CC3(OC(=O)NC3CCCC3)C2)cc1 (centres undefined),n,x,75,n,x,x
CO[C@H]1CN(C)C(=O)c2cc(NC(=O)Nc3cccc(Cl)c3)ccc2OC[C@H](C)NC[C@H]1C,n,x,n,x,x,x
CCOc1cc(/C=N/NC(=O)c2ccc(N(C)S(=O)(=O)c3ccccc3)cc2)ccc1OC,n,73,n,n,n,n
C=CCNc1sc(C(=O)c2ccccc2)c(N)c1-c1nc2ccccc2s1,n,91,x,n,n,n
COc1cc2c(cc1NC(=O)c1ccccc1F)CCCC2,x,n,n,n,n,n
O=C(C[C@@H]1C[C@@H]2c3cc(NC(=O)Nc4ccccc4)ccc3O[C@@H]2[C@@H](CO)O1)NCc1ccccc1,n,x,59[16.7 µM],x,x,x
O=C(N/N=C/c1cccc([N+](=O)[O-])c1)c1cc(-c2ccccc2)nc2ccccc12,n,80.2,n,n,n,n
CC(C)(C)NCC(O)CON=C1c2ccccc2-c2ccccc21 (centres undefined),x,n,n,35.3,n,n
CCOC(=O)c1ccc(NC(=O)CCc2nc(-c3ccc(Cl)cc3)no2)cc1,n,n,59,n,n,n
COC(=O)CSc1nnc(COc2cccc3ccccc23)o1,n,n,n,n,n,u
O=C(C[C@H]1C=C[C@@H](NC(=O)C2CC2)[C@H](CO)O1)NCc1ccccc1Cl,n,x,n,x,x,x
COc1ccc(N2CCN(C(=O)CSc3nnc4n3C(C)(C)Cc3ccccc3-4)CC2)cc1,n,n,n,n,n,n
Cc1ccccc1COn1nnc2ccc(S(=O)(=O)N3CCOCC3)cc21,x,n,n,n,n,n
Oc1ccc(CNc2ccccc2F)c2cccnc12,n,n,114.0!,n,n,n
Cc1cc(=O)[nH]c(N/N=C/c2ccccc2Cl)n1,n,n,n,n,n,n
COc1ccc(NC(=O)c2cc(-c3cc(OC)c(OC)c(OC)c3)nc3ccccc23)cc1OC,n,85.3,n,n,n,n
CCc1ccc2[nH]c(=O)c(C(c3nnnn3Cc3ccccc3)N3CCOCC3)cc2c1 (centres undefined),n,n,n,n,n,n
CNc1ccccc1C(C)(C)c1cc(-c2ccc(F)cc2)no1,n,n,65.6,n,n,n
COc1ccc2oc(C)c(C(=O)c3ccccc3)c2c1,x,x,n,n,n,x
CCCCn1c(SCC(=O)Nc2cc(C(F)(F)F)cc(C(F)(F)F)c2)nnc1C(CC)N(C)C (centres undefined),n,n,x,28,n,n
COc1ccc(C(=O)NNC(=S)NC(=O)c2cccc([N+](=O)[O-])c2)cc1,n,n,n,n,u,n
Cc1csc(N(C)C(=O)CSc2nnc(COc3cccc4ccccc34)o2)n1,n,n,105,n,n,n
CN(CC(=O)Nc1ccc(S(N)(=O)=O)cc1)Cc1ccccc1F,x,n,n,n,n,n
CCOC(=O)c1c(C)[nH]c(/C(C)=N/O)c1C,n,n,x,n,n,n
SMILES,PglD DTNB,SR-BI DiI inh,HIV Env fusion,N-glyco inh,Rtt109 Vps75,SR-BI DiI-HDL act
COc1cc(/C=N/NC(=O)c2cccnc2)ccc1OCC(=O)Nc1c(C)cc(C)cc1C,n,71,n,n,x,n
O=C1[C@H]2[C@@H](c3ccc(F)cc3)N3C(=O)N(c4ccccc4)C(=O)[C@@]3(Cc3ccccc3)[C@H]2C(=O)N1C1CCCCC1,n,n,107,n,n,n
CC(=NCc1ccco1)c1c(C)[nH]n(-c2nc3ccccc3s2)c1=O,x,n,x,n,n,n
c1cc(SC2CCCCC2)cc(-c2nc3cnccn3c2NC2CCCCC2)c1,n,n,59,n,n,n
CC(C)C[C@H]1CNC(=S)N1C[C@H]1CCCN1C[C@H](Cc1ccccc1)N1C[C@H](Cc2ccc(O)cc2)N(CC2CCCCC2)C1=S,n,x,n,n,x,x
CN(C)CCCN1C(=O)c2cccc3c([N+](=O)[O-])ccc(c23)C1=O,x,n,x,57,n,n
CCCC1C(=O)Nc2ccccc2N1C(=O)c1ccc(C(C)(C)C)cc1 (centres undefined),n,n,62,n,n,n
C[C@@H]1CCCCO[C@@H](CN(C)C(=O)Nc2ccc(F)cc2)[C@@H](C)CN([C@@H](C)CO)C(=O)c2cc(NC(=O)Nc3ccc(F)cc3)ccc2O1,n,x,n,x,x,x
CN(C)C(=O)c1ccc(-c2ccc3c(c2)[C@H]2[C@H](CCN2Cc2cncnc2)[C@H](CO)N3)cc1,n,x,x,x,x,x
Cc1ccc(Cl)cc1N1CCN(C(=O)CSc2nnc3n2C(C)(C)Cc2ccccc2-3)CC1,n,n,76.3,n,n,n
COC(=O)C1=C(N)Oc2cc(N(C)C)ccc2C1c1ccccc1OC (centres undefined),n,n,61.0,n,x,n
CCn1ccnc1CNC(=O)CC1C(=O)NCCN1Cc1ccccc1F (centres undefined),n,n,n,n,n,n
COc1ccc(OC)c(/C=C/C(=O)Nc2ccc3c(c2)CCC3)c1,n,u,x,n,n,n
COc1cc(C(=O)Nc2ccc(N3CCCS3(=O)=O)cc2)c([N+](=O)[O-])cc1OC,n,81.2,n,n,n,n
Cc1ccc(F)cc1S(=O)(=O)N[C@H]1CCN(Cc2ccc(OC(C)C)cc2)C1,x,x,n,x,x,x
CCCC(O)C#Cc1cnc2c(c1)C(=O)N([C@H](C)CO)C[C@H](C)[C@H](CN(C)Cc1cccc(C)c1)O2 (some centres undefined),n,x,n,x,x,x
O=[N+]([O-])c1ccc(Oc2ccc(S(=O)(=O)N3CCOCC3)cc2)cc1,n,x,n,n,n,x
Cc1cc(C(=O)CSc2nc(N)cc(=O)[nH]2)c(C)n1CCc1ccc(F)cc1,x,89.8,x,n,n,n
CCOC(=O)C(C)(C)Sc1nc2c(cnn2-c2ccc(C)cc2)c(=O)[nH]1,n,n,n,n,n,n
O=C(N[C@@H]1C/C=C\C[C@@H](CC(=O)N(CCO)Cc2ccccc2)C(=O)NC[C@H](c2ccccc2)OC1=O)OCC1c2ccccc2-c2ccccc21,n,n,n,n,n,n
CN1CCN(C(=O)C[C@H]2C[C@@H]3c4cc(NS(C)(=O)=O)ccc4O[C@@H]3[C@H](CO)O2)CC1,n,x,64[16.7 µM],x,x,x
C[C@@H]1CN([C@@H](C)CO)C(=O)Cc2cc(NS(=O)(=O)c3cccs3)ccc2O[C@H]1CN(C)Cc1ccc(Cl)c(Cl)c1,n,x,61.4[16.7 µM],x,x,x
